# Experimental data from ChEMBL document CHEMBL1773065, “Impact of the nature of the substituent at the 3-position of 4H-1,2,4-benzothiadiazine 1,1-dioxides on their opening activity toward ATP-sensitive potassium channels” (J Med Chem, 2011).
# The source made the active and inactive calls. The rule behind the calls is not given here.
# Tests used:
# [1] = Inhibition of glucose induced insulin secretion from rat Pancreatic islet assessed as percentage of residual insulin release at 10 uM; assay type: functional
# How it was run: (§1)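 Isolated rat pancreatic islets incubated with 16.7 mM glucose and drug at 0.1–50 μM. Result is insulin release as a percentage of residual release, mean ± SEM (n).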
# [2] = Inhibition of glucose induced insulin secretion from rat Pancreatic islet assessed as percentage of residual insulin release at 50 uM; assay type: functional; how it was run: as §1
# [3] = Myorelaxant effect in Wistar rat uterus smooth muscle assessed as inhibition of contractions induced by continuous superfusion of oxytocin in absence ATP-sensitive potassium channel blocker glibenclamide; assay type: functional
# How it was run: (§2)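 Rat uterus continuously superfused with 50 mU/L oxytocin. Mean of three contraction AUCs set as 100%, then drug added at increasing concentrations, with no glibenclamide or with 1 or 10 μM glibenclamide present continuously. EC50 is the concentration giving 50% residual contraction, mean ± SEM (n).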
# [4] = Myorelaxant effect in Wistar rat uterus smooth muscle assessed as inhibition of contractions induced by continuous superfusion of oxytocin in presence of 10 uM ATP-sensitive potassium channel blocker glibenclamide; assay type: functional; how it was run: as §2
# [5] = Myorelaxant effect in Wistar rat uterus smooth muscle assessed as inhibition of contractions induced by continuous superfusion of oxytocin in presence of 1 uM ATP-sensitive potassium channel blocker glibenclamide; assay type: functional; how it was run: as §2
# [6] = Myorelaxant effect in KCl-induced precontracted rat aorta ring VSMC; assay type: functional, tissue-based
# How it was run: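 Rat aortic rings precontracted with 30 mM KCl. EC50 is the drug concentration giving 50% relaxation, mean ± SEM (n).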
# [7] = Inhibition of glucose induced insulin secretion from rat Pancreatic islet assessed as percentage of residual insulin release at 1 uM; assay type: functional; how it was run: as §1
# [8] = Dissociation constant, pKa of the compound; assay type: physicochemical
# How it was run: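 pKa determined by UV spectrophotometry at 25 °C. Spectra recorded in aqueous buffers from pH 5 to 12.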
# [9] = Inhibition of glucose induced insulin secretion from rat Pancreatic islet assessed as percentage of residual insulin release; assay type: functional; how it was run: as §1
# [10] = Myorelaxant effect in Wistar rat uterus smooth muscle assessed as inhibition of contractions induced by bolus of oxytocin injected in superfusion system at 100 uM; assay type: functional; set-up: scale not given: the % may be the effect or the level left
# How it was run: (§3)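 Uteri from fed Wistar rats (150–200 g) given diethylstilboestrol dipropionate i.m. the day before. Tissue superfused; after 30 min stabilization, 20 mU oxytocin boluses given every 10 min until contractions (AUC) were constant. Three or more boluses per drug concentration (10, 50, 100 μM). Mean AUC expressed as percentage of the drug-free response.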
# [11] = Myorelaxant effect in Wistar rat uterus smooth muscle assessed as inhibition of contractions induced by bolus of oxytocin injected in superfusion system at 50 uM; assay type: functional; set-up: scale not given: the % may be the effect or the level left; how it was run: as §3
# [12] = Myorelaxant effect in Wistar rat uterus smooth muscle assessed as inhibition of contractions induced by bolus of oxytocin injected in superfusion system at 10 uM; assay type: functional; set-up: scale not given: the % may be the effect or the level left; how it was run: as §3
# [13] = species on record: Rattus norvegicus; assay: Activation of ATP-sensitive potassium channel in rat aorta rings assessed as increased 86Rb outflow at 100 uM in presence of 10 uM ATP-sensitive potassium channel blocker glibenclamide; assay type: tissue-based
# How it was run: (§4)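 Prelabeled rat aortic rings perifused throughout with or without 10 μM glibenclamide. Drug applied at 100 μM. Read-out is 86Rb outflow. Four to five individual experiments.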
# [14] = species on record: Rattus norvegicus; assay: Activation of ATP-sensitive potassium channel in rat aorta rings assessed as increased 86Rb outflow at 100 uM in absence of ATP-sensitive potassium channel blocker glibenclamide; assay type: tissue-based; how it was run: as §4
# [15] = Inhibition of glucose induced insulin secretion from rat Pancreatic islet assessed as percentage of residual insulin release at 0.1 uM; assay type: functional
# How it was run: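 Isolated rat pancreatic islets incubated with test drug in the presence of 16.7 mM glucose. Insulin release was measured and expressed as percentage of residual insulin release, given as mean ± SEM with number of determinations (n).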
# [16] = species on record: Rattus norvegicus; assay: Activation of ATP-sensitive potassium channel in glucose and extracellular calcium evoked rat pancreatic islets assessed as increase in 86Rb outflow measured per min at 50 uM
# How it was run: (§5)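 Prelabeled rat pancreatic islets, perifused throughout with 5.6 mM glucose and extracellular Ca2+. Drug added at 10 or 50 μM, then withdrawn. Read-out is the increase in 86Rb outflow rate, in %/min. Six individual experiments.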
# [17] = species on record: Rattus norvegicus; assay: Activation of ATP-sensitive potassium channel in glucose and extracellular calcium evoked rat pancreatic islets assessed as increased 86Rb outflow at 50 uM by radioisotopic and fluorimetric method in presence of 10 uM ATP-sensitive potassium channel blocker glibenclamide
# How it was run: (§6)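 Prelabeled, perifused rat pancreatic islets in 5.6 mM glucose with extracellular Ca2+. Drug given at 10 or 50 μM with 10 μM glibenclamide present continuously in the medium. Read-out is 86Rb outflow rate. Six individual experiments.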
# [18] = species on record: Rattus norvegicus; assay: Activation of ATP-sensitive potassium channel in glucose and extracellular calcium evoked rat pancreatic islets assessed as increase in 86Rb outflow measured per min; how it was run: as §5
# [19] = species on record: Rattus norvegicus; assay: Activation of ATP-sensitive potassium channel in glucose and extracellular calcium evoked rat pancreatic islets assessed as reduction in 45Calcium outflow at 50 uM
# [20] = species on record: Rattus norvegicus; assay: Activation of ATP-sensitive potassium channel in extracellular calcium deprived and glucose evoked rat pancreatic islets assessed as reduction in 45Calcium outflow at 50 uM
# [21] = species on record: Rattus norvegicus; assay: Activation of ATP-sensitive potassium channel in glucose and extracellular calcium evoked rat pancreatic islets assessed as decrease in insulin output at 50 uM; conditions: TDE = time-dependent effect
# [22] = species on record: Rattus norvegicus; assay: Activation of ATP-sensitive potassium channel in glucose and extracellular calcium evoked rat pancreatic islets assessed as increased 86Rb outflow at 10 uM by radioisotopic and fluorimetric method in presence of 10 uM ATP-sensitive potassium channel blocker glibenclamide; how it was run: as §6
# [23] = species on record: Rattus norvegicus; assay: Activation of ATP-sensitive potassium channel in glucose and extracellular calcium evoked rat pancreatic islets assessed as reduced 45Calcium outflow at 50 uM in presence of extracellular potassium ion; set-up: scale not given: the % may be the effect or the level left
# How it was run: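 Prelabeled, perifused rat pancreatic islets exposed throughout to 2.8 mM glucose and extracellular Ca2+. Extracellular K+ raised suddenly from 5 to 50 mM, with or without 50 μM drug in the basal medium. Read-out is the magnitude of the increase in 45Ca outflow, in %/min.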
# [24] = species on record: Rattus norvegicus; assay: Activation of ATP-sensitive potassium channel in glucose and extracellular calcium evoked rat pancreatic islets assessed as increase in 86Rb outflow measured per min at 10 uM; how it was run: as §5
# [25] = species on record: Rattus norvegicus; assay: Activation of ATP-sensitive potassium channel in rat pancreatic islets assessed as decrease in insulinotropic glucose concentration-mediated cytosolic calcium level by fluorimetry
compound,measurement,setting,value
CC(C)SC1=NS(=O)(=O)c2ccccc2N1,Activity,[1],93.9%
CC(C)SC1=NS(=O)(=O)c2ccc(Br)cc2N1,Activity,[2],33.8%
same,Activity,[1],87%
CC(SC1=NS(=O)(=O)c2cc(Cl)ccc2N1)c1ccccc1 (racemic),EC50,[3],4.4 µM
same,EC50,[4],24.2 µM
same,EC50,[5],6.8 µM
same,EC50,[6],5.4 µM
Cc1ccc2c(c1)S(=O)(=O)N=C(NC(C)C)N2,Activity,[2],3.5%
same,Activity,[1],8.5%
same,Activity,[7],71.3%
CC(C)CC1=NS(=O)(=O)c2cc(Br)ccc2N1,Activity,[1],61.8%
same,Activity,[7],85.8%
CC(C)SC1=NS(=O)(=O)c2cc(Cl)ccc2N1,EC50,[3],> 30 µM
same,pKa,[8],7.01
same,Activity,[2],51.3%
same,Activity,[1],104%
same,IC50,[9],50 µM
same,EC50,[6],23 µM
same,Activity,[10],2.3%
same,Activity,[11],54.7%
same,Activity,[12],98.8%
COc1ccc2c(c1)S(=O)(=O)N=C(OC(C)C)N2,Activity,[1],80.8%
CC(C)[S+]([O-])C1=NS(=O)(=O)c2cc(Cl)ccc2N1 (stereo not given),Activity,[2],89.8%
same,Activity,[1],92.3%
CC(C)NC1=NS(=O)(=O)c2cc(Cl)ccc2N1,IC50,[9],0.55 µM
same,Activity,[10],75.6%
same,Activity,[11],95%
same,Activity,[12],94.4%
CC(C)CSC1=NS(=O)(=O)c2cc(Cl)ccc2N1,EC50,[3],13.5 µM
same,EC50,[6],6.2 µM
CC(C)NC1=NS(=O)(=O)c2cc(F)ccc2N1,Activity,[2],3.3%
same,Activity,[1],3.7%
CC(C)CC1=NS(=O)(=O)c2cc(Cl)ccc2N1,Activity,[13],inactive
same,Activity,[14],Active
same,pKa,[8],8.52
same,Activity,[2],21%
same,Activity,[1],43.2%
same,IC50,[9],5.8 µM
same,EC50,[6],5.8 µM
same,Activity,[10],55%
same,Activity,[11],64.7%
same,Activity,[12],73.9%
CC(C)SC1=NS(=O)(=O)c2cc(Br)ccc2N1,Activity,[2],47.3%
same,Activity,[1],90.3%
CC1=Nc2ccc(Cl)cc2S(=O)(=O)N1 [DIAZOXIDE],EC50,[3],> 30 µM
same,IC50,[9],18.4 µM
same,Activity,[10],67.7%
same,Activity,[11],76.3%
same,Activity,[12],93.8%
CC(C)OC1=NS(=O)(=O)c2cc(F)ccc2N1,Activity,[2],44.1%
same,Activity,[1],87.5%
Cc1ccc2c(c1)S(=O)(=O)N=C(OC(C)C)N2,Activity,[1],79.5%
CC(C)SC1=NS(=O)(=O)c2ccc(Cl)cc2N1,Activity,[2],44%
same,Activity,[1],80.2%
CC(C)NC1=NS(=O)(=O)c2cc(Br)ccc2N1,Activity,[2],6.7%
same,Activity,[1],8.1%
same,Activity,[15],91%
CC(C)NC1=NS(=O)(=O)c2ccccc2N1,Activity,[1],34.9%
same,Activity,[7],73.7%
CC(C)CC1=NS(=O)(=O)c2ccccc2N1,Activity,[1],85.2%
CC(C)SC1=NS(=O)(=O)c2cc(F)ccc2N1,Activity,[2],55.1%
same,Activity,[1],88.7%
CC(C)OC1=NS(=O)(=O)c2cc(Cl)ccc2N1,Activity,[16],1.32%
same,Activity,[17],inactive
same,Activity,[18],Dose-dependent effect
same,Activity,[19],Active
same,Activity,[20],inactive
same,Activity,[21],tde
same,Activity,[22],inactive
same,Activity,[23],1.12%
same,pKa,[8],8
same,Activity,[2],17.5%
same,Activity,[1],77.3%
same,IC50,[9],19.1 µM
same,EC50,[6],22.7 µM
same,Activity,[10],68.7%
same,Activity,[11],85.8%
same,Activity,[12],88%
same,Activity,[24],0.23%
same,Activity,[25],Active
CC(C)OC1=NS(=O)(=O)c2cc(Br)ccc2N1,Activity,[1],62.5%
CC(C)OC1=NS(=O)(=O)c2ccccc2N1,Activity,[1],90.4%
CC(C)CC1=NS(=O)(=O)c2cc(F)ccc2N1,Activity,[1],75.3%
COc1ccc2c(c1)S(=O)(=O)NC(NC(C)C)=N2,Activity,[19],Active
same,Activity,[20],inactive
same,Activity,[21],tde
same,Activity,[2],4.4%
same,Activity,[1],8.5%
CC(C)NC1=NS(=O)(=O)c2ccc(Cl)cc2N1,Activity,[2],6.4%
same,Activity,[1],7.5%
same,Activity,[15],76.7%
Cc1ccc2c(c1)S(=O)(=O)N=C(SC(C)C)N2,Activity,[1],77%
CC(C)OC1=NS(=O)(=O)c2cc(Cl)c(Cl)cc2N1,Activity,[1],73.7%
O=S1(=O)N=C(SCc2ccccc2)Nc2ccc(Cl)cc21,EC50,[3],11.7 µM
same,EC50,[6],5.4 µM
CC(C)SC1=NS(=O)(=O)c2cc(Cl)c(Cl)cc2N1,Activity,[2],12.9%
same,Activity,[1],70%
CC(N/C(=N\C#N)Nc1ccncc1)C(C)(C)C (racemic) [PINACIDIL ANHYDROUS],EC50,[3],1.3 µM
same,EC50,[4],28.3 µM
same,EC50,[5],8.1 µM
same,IC50,[9],202 µM
same,EC50,[6],0.62 µM
same,Activity,[10],38.1%
same,Activity,[11],42.7%
same,Activity,[12],44.9%
